Measured values from different studies.
Each line is one published result; the experiments were not run side by side.
Tested at: 1 µM
KIT L576P: Mast/stem cell growth factor receptor Kit (KIT, Homo sapiens, UniProt P10721, L576P)
KIT D816H: Mast/stem cell growth factor receptor Kit (KIT, Homo sapiens, UniProt P10721, D816H)
KIT V559D: Mast/stem cell growth factor receptor Kit (KIT, Homo sapiens, UniProt P10721, V559D)
KIT V559D/V654A: Mast/stem cell growth factor receptor Kit (KIT, Homo sapiens, UniProt P10721, V559D/V654A)
KIT D816V: Mast/stem cell growth factor receptor Kit (KIT, Homo sapiens, UniProt P10721, D816V)
KIT autoinhibited: Mast/stem cell growth factor receptor Kit, autoinhibited (KIT, Homo sapiens, UniProt P10721)

Compound	target	effect on	technique	remaining binding
O=S(=O)(NC1CCC(c2cc(F)ccc2F)(S(=O)(=O)c2ccc(Cl)cc2)CC1)C(F)(F)F (stereo not shown)	KIT L576P	cell-free assay	competition with immobilised ligand	100%
Nc1ncc2c(n1)-c1c([nH]c3ccc(C#CC4CC4)cc13)CCCC2	KIT D816H	binding	competition with immobilised ligand	89%
O=C(c1ccc(Nc2ncc(Cl)c(-c3ccc(Cl)s3)n2)cc1)N1CCC(N2CCCC2)CC1	KIT V559D	binding	competition with immobilised ligand	0.05%
N[C@H]1CCN(c2nccc(-c3cnn4ncccc34)n2)C1	KIT D816H	binding		64%
O=C(Nc1c[nH]nc1C(=O)NC1CCNCC1)c1cc(F)cc(F)c1	KIT V559D/V654A	binding	competition with immobilised ligand	100%
CN(C)c1nccc(-c2cnn3ncccc23)n1	KIT V559D/V654A	binding		100%
O=C(NCCCN1CCOCC1)c1ccc(Nc2nccc(-c3cc4ccccc4s3)n2)cc1	KIT D816V	binding	competition with immobilised ligand	16%
CO[C@H]1CC[C@H](CNc2ccc(S(=O)(=O)NC(=O)c3ccc(N4CCN(CC5=C(c6ccc(Cl)cc6)CC(C)(C)CC5)CC4)cc3Oc3cnc4[nH]ccc4c3)cc2[N+](=O)[O-])CC1	KIT D816V	cell-free assay	competition with immobilised ligand	100%
C=CC(=O)N1CCC(C(=O)NCC(=O)N2CCN(c3nc(-c4cnc(N)nc4C(F)F)nc(N4CCOCC4)n3)CC2)CC1	KIT V559D	binding	competition with immobilised ligand	78%
CN(c1nccc(-c2cnn3ncccc23)n1)C1CC1	KIT D816H	binding		83%
CCN1CCN(Cc2ccc(C(=O)Nc3ccc(C)c(Oc4ccc5c(c4)CC(=O)N5)c3)cc2C(F)(F)F)CC1	KIT L576P	binding	competition with immobilised ligand	2.9%
CNC(=O)Nc1ccc2c(c1)[C@@]1(CC2)OC(=O)N(CC(=O)N(Cc2ccc(F)cc2)[C@@H](C)C(F)(F)F)C1=O	KIT D816H	cell-free assay	competition with immobilised ligand	70%
CN(C)c1ncc(F)c(-c2cnn3ncccc23)n1	Mast/stem cell growth factor receptor Kit (KIT, Homo sapiens, UniProt P10721)	binding		100%
CC1=C(C#N)[C@@H](c2ccc3[nH]nc(C)c3c2)C(C#N)=C(c2ccc(Cl)cc2)N1	KIT D816H	cell-free assay	competition with immobilised ligand	84.3%
C[C@@H]1CCN(c2nccc(-c3cnn4ncccc34)n2)C1	KIT autoinhibited	binding		87%
N#Cc1ccc(Nc2ccc3[nH]c(=O)[nH]c3c2)c(Cl)c1	KIT D816V	cell-free assay	competition with immobilised ligand	88%
COc1cnc(Nc2cccc(S(N)(=O)=O)c2)nc1N1CCN(c2ccccc2)C(=O)C1	KIT V559D	binding	competition with immobilised ligand	98%
C[C@@]1(Cc2ccc(C#N)cc2)C(=O)N(c2cc(Cl)cc(Cl)c2)c2ncc(C(=O)NC3(c4nc(C5CCC5)no4)CC3)n21	KIT D816V	cell-free assay	competition with immobilised ligand	100%
O=C(NCCCN1CCOCC1)c1ccc(Nc2ncc(Cl)c(-c3ccc(Cl)s3)n2)cc1	KIT autoinhibited	binding	competition with immobilised ligand	31%
